# An excerpt weighted towards active compounds, which were near 1.5% of everything screened.
# CHRM4 PAM – CHRM4 positive allosteric modulation; P08173; CHO-K1 hM4/Gqi5, Fluo-8 calcium fluorescence, ACh EC20; 0% = ACh EC20, 100% = maximal ACh; activation, % at 3 µM; 0.4% of 360,000 active; AID 624126;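 active = activation above its plate's cutoff, the mean activation of sample wells plus 3 SD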
# Target sequence (P08173 whole entry, looked up): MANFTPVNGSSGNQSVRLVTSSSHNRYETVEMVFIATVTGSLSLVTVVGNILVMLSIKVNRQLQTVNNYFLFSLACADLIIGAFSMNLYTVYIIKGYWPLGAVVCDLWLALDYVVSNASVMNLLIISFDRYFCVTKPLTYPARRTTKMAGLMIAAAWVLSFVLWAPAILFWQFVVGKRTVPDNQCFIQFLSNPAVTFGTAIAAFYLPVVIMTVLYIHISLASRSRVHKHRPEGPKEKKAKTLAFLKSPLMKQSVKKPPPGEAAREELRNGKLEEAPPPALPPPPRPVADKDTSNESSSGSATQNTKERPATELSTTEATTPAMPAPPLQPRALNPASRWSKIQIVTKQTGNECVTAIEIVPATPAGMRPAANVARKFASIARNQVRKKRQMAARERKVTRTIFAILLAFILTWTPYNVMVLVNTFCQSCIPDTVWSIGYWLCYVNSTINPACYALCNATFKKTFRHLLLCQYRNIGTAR
# CHRM4 antagonist – blocks acetylcholine activation of human M4 receptor | P08173 | CHO-hM4 cells, ACh EC80, Fluo-8 calcium fluorescence | inhibition, % at 3 µM | 0.73% of 360,000 active;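 active = inhibition above its plate's cutoff, the mean inhibition of sample wells plus 3 SD, cut at about 27% in these data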;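 note: 0% = acetylcholine EC80 with DMSO and 100% = DMSO without agonist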
# OXTR ag – activates the human oxytocin receptor | activation, % at 3 µM | P30559 | CHO-OTR cells, Fluo-8 calcium fluorescence; normalized: DMSO 0%, oxytocin 100% | 0.32% of 320,000 active;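 active = activation above the mean of all tested compounds plus 3 SD, cutoff set per screening run, cut at about 20% in these data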;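 note: peak over basal fluorescence ratio from a 100 s FLIPR kinetic read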
# M4 ag – CHRM4 agonism in calcium assay; activation, % at 3 µM; CHO-K1 hM4/Gqi5, Fluo-8 calcium fluorescence; vehicle 0%, full acetylcholine response 100%; P08173; 0.14% of 360,000 active;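 active = activation above the run mean over all test wells plus 3 SD, cut at about 32% in these data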;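 note: peak over basal fluorescence ratio per well then scaled between controls; 0% = DMSO wells and 100% = acetylcholine at EC100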
# V1R ag counter – activates human V1a receptor in oxytocin agonist counter-screen. P37288. CHO-V1R cells, Fluo-8 calcium fluorescence, agonist mode; 0% DMSO, 100% 3 nM vasopressin. activation, % at 3 µM. 0.25% of 320,000 active;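 active = activation above the mean activation of all tested compounds plus 3 SD, per screening run, cut at about 20% in these data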;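 note: signal is peak over basal fluorescence ratio across a 100 second FLIPR read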
# OXTR potentiate – human OXTR potentiation. P30559. CHO-OTR cells, Fluo-8 calcium fluorescence, potentiator mode; 0% = oxytocin EC15, 100% = EC100. activation, % at 3 µM. 0.061% of 320,000 active. AID 2445;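 active = activation above that plate's cutoff, the mean activation of tested compounds plus 3 SD, cut at about 6.6% in these data, passing the limit was not always enough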;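 note: 100% uses oxytocin at 75 nM as the full agonist control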
#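 assay system = CHO-OTR cells, human receptor | schedule = compound 6 min at room temperature before oxytocin, 100 s read | detection = Fluo-8 intracellular calcium fluorescence, ex 470-495, em 515-575 nm | evaluation = normalized max/min fluorescence ratio, % activation | control set = EC15 oxytocin alone as 0%, 75 nM oxytocin (EC100) as 100%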
# An asterisk follows results filed as active; . = not tested or not shown.
SMILES,CHRM4 PAM,CHRM4 antagonist,OXTR ag,M4 ag,V1R ag counter,OXTR potentiate
COc1ccc(C(=O)c2ccc(Br)cc2)cc1,5.9,-6.3,-1.7,-0.6,-0.7,3.1
OC[C@@H]1CN(Cc2ccc(F)cc2)C[C@H](n2cnc3c(Nc4ccccc4)ncnc32)O1,-13.0,-1.0,.,16.1,.,.
C=CCn1c(=O)[nH]c2nc3cc(N=CN(C)C)c(C)cc3nc2c1=O,3.9,-5.2,16.6,2.0,12.7,-9.2
N=c1c2c3c(sc2nc2n1CCCCC2)CCCCC3,-23.8,28.7*,5.5,3.5,4.5,-11.6
O=C1/C(=C/c2cccnc2)CCc2c1[nH]c1ccccc21,-1.8,-1.7,-2.1,6.2,-1.2,-3.9
CCCCCCn1cc(CN2CC(N3CCCCC3)CS2(=O)=O)nn1 (stereo unspecified),0.8,-2.6,.,-0.7,.,.
Cc1ccc2cc(C#N)c(SCC(=O)NCC3CCCO3)nc2c1 (stereo unspecified),26.2*,-3.2,-1.7,0.7,-1.7,-4.5
CC(C)(C)OC(=O)NCC(=O)NNC(=O)C(C(=O)OCc1ccccc1)c1ccccc1 (stereo unspecified),17.0,-11.8,0.4,2.6,-1.0,-7.9
O=C(CC12CC3CC(CC(Br)(C3)C1)C2)NC1CCCC1,-18.8,22.3,0.4,0.8,0.3,-11.5
COC(=O)C1=CN(c2ccc(C(C)(C)C)cc2)C(N)=C(C#N)C1c1ccccc1F (stereo unspecified),-0.4,-6.1,.,0.8,.,.
CCOc1ccccc1NC(=O)c1ccc(Cl)c(NC(=O)CC(c2ccccc2)c2ccccc2)c1,4.7,-4.3,1.2,1.0,2.0,-2.8
Cc1ccc2c(c1)N(CC(=O)N1CCCCC1)C(=O)CO2,-3.8,4.4,-0.7,0.1,-0.7,-11.4
Cc1ccc(S(=O)(=O)NCCN2CCNC2=O)cc1,34.1*,-21.3,0.6,0.5,-0.9,-0.7
CCCCN(CCCNC(=O)c1ccc2c(c1)NC(=O)CN2C)c1ccccc1,6.8,-9.2,.,1.0,.,.
Cc1ccc(C)c(NC(=O)C(NCC(C)(C)N2CCOCC2)c2ccccc2)c1 (stereo unspecified),-26.1,75.5*,-0.1,1.0,-0.2,1.1
Cc1ccc(C(=O)N2CCN(c3ccc(N4CCOCC4)nn3)CC2)cc1C,18.2*,-3.5,-0.9,1.3,0.1,-2.2
Cc1nc(-c2ccc(S(=O)(=O)Nc3ccc(S(N)(=O)=O)cc3)cc2)co1,13.6*,-7.8,-1.1,0.6,-0.1,-16.1
COc1ccccc1CNc1nc(NCc2ccccc2SC)c2sccc2n1,-9.4,32.3*,.,12.8,.,.
O=C(O)Cn1c(=O)cnc2ccccc21,5.5,26.6*,0.5,1.8,0.9,-1.2
O=C(CSc1nnc(Nc2ccccc2)s1)NC1CCCC1,7.2,-27.3,-0.3,1.9,0.7,-5.5
c1nc2n(n1)C1=C(CCCC1)C1(CCCCC1)N2,1.9,-1.8,-0.6,1.1,-0.2,-14.7
CC(=O)Nc1ccc(OCCCN2CCC(C(O)(c3ccccc3)c3ccccc3)CC2)cc1,-13.9,86.4*,.,5.5,.,.
CC(C)CN1Cc2ccccc2Oc2cc(Br)ccc2S1(=O)=O,24.6*,-8.4,.,8.7,.,.
CCOC(=O)CS(=O)(=O)c1nc(-c2ccccc2)cc(C(F)(F)F)n1,-8.0,37.8*,0.5,2.5,-0.6,0.7
O=C(Oc1cccc2cccnc12)c1cccc(N2C(=O)C3C4CCC(C4)C3C2=O)c1 (stereo unspecified),.,.,0.8,.,1.0,-5.3
SMILES,CHRM4 PAM,CHRM4 antagonist,OXTR ag,M4 ag,V1R ag counter,OXTR potentiate
CCCCCc1ccc(OCCC[n+]2ccccc2)c(CCCCC)c1,-48.0,31.6*,0.1,-0.4,-0.6,-6.8
OC(c1ccccc1)(c1ccccc1)C1CCN(CCCOc2ccc3c(c2)CCCC3)CC1,-12.0,31.8*,.,14.9,.,.
Cc1ccc(S(=O)(=O)N2CCN(C(=O)CSc3ccc(F)cc3)CC2)cc1,31.8*,24.0,2.0,15.5,0.4,1.9
CCOC(=O)c1sc(NC(=O)C2CCCCC2)nc1C,-2.1,0.1,-2.7,0.2,-1.7,-3.6
COc1ccc(-c2nnc(-c3ccc(OCC(C)C)cc3)o2)cc1,22.1*,-5.6,-0.6,1.8,0.5,-14.2
COc1cccc(NS(=O)(=O)c2ccc(-n3cccn3)cc2)c1,-11.8,30.8*,8.3,26.4,9.8,-14.8
O=C(Nc1ccccc1-c1ccccc1)NC1CC2CCCC(C1)N2Cc1ccc(F)cc1 (stereo unspecified),-22.9,58.4*,1.3,0.8,7.5,-26.3
CCOc1ccc(NS(=O)(=O)c2ccc(C(=O)N3CCCCC3)cc2)cc1,-13.1,16.8,24.4*,16.4,27.8*,-16.2
COCCNc1nc(NCc2ccccc2)nc2ccsc12,-14.9,99.7*,.,142.4*,.,.
Cc1cc(C)c(C#N)c(SCC(=O)c2cccs2)n1,75.4*,36.8*,-1.8,4.9,0.7,-13.4
COc1ccc(CCN2CC(C(=O)Nc3ccccc3F)CC2=O)cc1OC (stereo unspecified),-5.9,-4.9,0.3,0.2,0.7,-1.9
COc1ccc(C(CNC(=O)c2nn(-c3ccccc3)c(=O)c3ccccc23)N2CCOCC2)cc1 (stereo unspecified),3.1,-6.1,.,2.1,.,.
COc1ccc(-c2coc3c(C(=O)NCc4ccc(F)c(F)c4)cccc23)c(C)c1,-12.7,10.3,.,5.3,.,.
Cc1ccc(CNC(=O)COc2ccc(S(=O)(=O)N3CCCC3)cc2)cc1,4.1,-15.9,-0.4,0.9,0.0,-9.2
O=C(/C=C/c1c(F)cccc1Cl)NCCCN1CCOCC1,16.5*,3.1,0.8,0.6,-0.3,-2.4
O=C(c1cccc(NS(=O)(=O)c2ccccc2)c1)N1CCCC1,5.7,-3.5,-1.2,-0.1,2.4,-0.2
CCOC(=O)c1c(NC(=O)CSc2nnc(-c3ccco3)o2)sc(C)c1C,36.5*,0.5,0.5,0.9,-0.3,-0.3
CCN(CC(=O)Nc1c(F)cccc1F)C(=O)c1ccc(N2CCCC2)c([N+](=O)[O-])c1,-2.4,2.7,1.6,5.4,4.5,-1.4
C#CCOCCOCCOCCNc1nc(N2CCN(C(=O)CCCCCCCCCCNC(=O)[C@H](CCCCN)n3cc(C[C@@H](C)CC)nn3)CC2)nc(N2CCN(C(=O)CCCCCCCCCCNC(=O)[C@H](CCCN=C(N)N)n3cc(C[C@@H](C)CC)nn3)CC2)n1,-12.7,11.3,1.2,1.8,1.7,5.3
CCOc1ccc(NS(=O)(=O)c2ccc(C(=O)NCC(c3ccco3)N3CCCC3)cc2)cc1 (stereo unspecified),-0.8,-15.2,34.7*,34.0*,23.0*,-11.6
CCCOC(=O)C1=C(C)NC2=C(C(=O)CCC2)C1c1ccc(N(C)C)cc1 (stereo unspecified),-11.9,21.4,-0.3,0.2,0.7,-6.0
Cc1ccc(C2(C)NC(=O)N(CC(=O)N(Cc3ccccc3)C(C)(C)C)C2=O)cc1 (stereo unspecified),6.9,-11.0,-0.8,4.0,0.5,-16.7
O=C(NCCc1ccccn1)c1ccc(OC2CCN(Cc3ccccn3)CC2)cc1,-0.8,0.7,0.2,1.1,1.3,-1.7
COc1cc(-c2cc(C(=O)Nc3ccc(S(=O)(=O)NCc4ccco4)cc3)c3ccccc3n2)cc(OC)c1OC,-25.1,46.3*,3.0,17.9,6.3,-13.4

# From PubChem BioAssay
